This note sets out measurements from ChEMBL document CHEMBL1681713, “Lead detoxification activities and ADMET hepatotoxicities of a class of novel 5-(1-carbonyl-L-amino-acid)-2,2-dimethyl-[1,3]dithiolane-4-carboxylic acids” (Bioorg Med Chem Lett, 2011).

Data set [1] has as its system Brain. In words: Toxicity in mouse assessed as effect on iron level in brain per gram of organ at 0.4 mmol/kg, ip qd for 5 days. To be noted: in vivo, 120 h. The format is organism-based.
A further data set deals with Femur. Briefly: Detoxification activity against lead-induced toxicity in mouse assessed as reduction lead level in femurs per gram of organ at 0.4 mmol/kg, ip qd for 5 days measured 24 hrs last post dose by synchrotron X-ray fluorescence analysis. The format is functional. An outline of the steps: (§1)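 Lead-loaded mice were given normal saline vehicle (negative control) or test agent at 0.2, 0.4 or 0.6 mmol/kg. Lead was measured in liver, kidney, left femur and brain and reported as mean ± SD µg Pb/g organ against the NS group.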

The test system of data set [2] is Brain. Briefly: Detoxification activity against lead-induced toxicity in mouse assessed as reduction lead level in brain per gram of organ at 0.4 mmol/kg, ip qd for 5 days measured 24 hrs last post dose by synchrotron X-ray fluorescence analysis. It is filed as functional. The method, boiled down:
as §1

The test system of data set [3] is Kidney. In words: Detoxification activity against lead-induced toxicity in mouse assessed as reduction lead level in kidney per gram of organ at 0.4 mmol/kg, ip qd for 5 days measured 24 hrs last post dose by synchrotron X-ray fluorescence analysis. The format is functional. The method, boiled down: as §1
For data set [4], the system named is Liver. In words: Detoxification activity against lead-induced toxicity in mouse assessed as reduction lead level in liver per gram of organ at 0.4 mmol/kg, ip qd for 5 days measured 24 hrs last post dose by synchrotron X-ray fluorescence analysis. The format is functional. An outline of the steps:
as §1

Data set [5] can be described thus: Detoxification activity against lead-induced toxicity in mouse assessed as reduction lead level in feces at 0.4 mmol/kg, ip qd for 5 days measured 24 hrs last post dose by synchrotron X-ray fluorescence analysis. It is filed as functional. An outline of the steps:
(§2)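 Lead-loaded mice were given normal saline vehicle, DL-penicillamine or NaDMS (positive controls), or test agent, each at 0.4 mmol/kg; n = 12 per group. Lead was measured in feces and urine and reported as mean ± SD µg Pb/g excrement against the NS group.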

The nature of data set [6]: Detoxification activity against lead-induced toxicity in mouse assessed as reduction lead level in urine at 0.4 mmol/kg, ip qd for 5 days measured 24 hrs last post dose by synchrotron X-ray fluorescence analysis. The format is functional. An outline of the steps: as §2
Data set [7] relates to Brain. Briefly: Toxicity in mouse assessed as effect on copper level in brain per gram of organ at 0.4 mmol/kg, ip qd for 5 days. The format is organism-based. Conditions: in vivo, 120 h.
Data set [8] has as its system Brain. Briefly: Toxicity in mouse assessed as effect on zinc level in brain per gram of organ at 0.4 mmol/kg, ip qd for 5 days. It is filed as organism-based. Conditions: in vivo, 120 h.
Data set [9] has as its system Brain. In words: Toxicity in mouse assessed as effect on manganese level in brain per gram of organ at 0.4 mmol/kg, ip qd for 5 days. To be noted: in vivo, 120 h. The format is organism-based.
The test system of data set [10] is Brain. Briefly: Toxicity in mouse assessed as effect on calcium level in brain per gram of organ at 0.4 mmol/kg, ip qd for 5 days. To be noted: in vivo, 120 h. The format is organism-based.
The subject of data set [11] is Liver. Briefly: Toxicity in mouse assessed as effect on iron level in liver per gram of organ at 0.4 mmol/kg, ip qd for 5 days. The format is organism-based. Conditions: in vivo, 120 h.
Data set [12] relates to Liver. In words: Toxicity in mouse assessed as effect on copper level in liver per gram of organ at 0.4 mmol/kg, ip qd for 5 days. It is filed as organism-based. To be noted: in vivo, 120 h.
In data set [13] the test system is Liver. Briefly: Toxicity in mouse assessed as effect on zinc level in liver per gram of organ at 0.4 mmol/kg, ip qd for 5 days. The format is organism-based. Conditions: in vivo, 120 h.
Data set [14] concerns Liver. Briefly: Toxicity in mouse assessed as effect on manganese level in liver per gram of organ at 0.4 mmol/kg, ip qd for 5 days. The format is organism-based. To be noted: in vivo, 120 h.
Data set [15] has as its system Liver. In words: Toxicity in mouse assessed as effect on calcium level in liver per gram of organ at 0.4 mmol/kg, ip qd for 5 days. It is filed as organism-based. To be noted: in vivo, 120 h.
Data set [16] deals with Kidney. Briefly: Toxicity in mouse assessed as effect on iron level in kidney per gram of organ at 0.4 mmol/kg, ip qd for 5 days. The format is organism-based. Conditions: in vivo, 120 h.
Data set [17] has as its system Kidney. Briefly: Toxicity in mouse assessed as effect on copper level in kidney per gram of organ at 0.4 mmol/kg, ip qd for 5 days. It is filed as organism-based. To be noted: in vivo, 120 h.
Data set [18] relates to Kidney. Briefly: Toxicity in mouse assessed as effect on zinc level in kidney per gram of organ at 0.4 mmol/kg, ip qd for 5 days. To be noted: in vivo, 120 h. The format is organism-based.
In data set [19] the test system is Kidney. Briefly: Toxicity in mouse assessed as effect on manganese level in kidney per gram of organ at 0.4 mmol/kg, ip qd for 5 days. The format is organism-based. To be noted: in vivo, 120 h.
Data set [20] has as its system Kidney. In words: Toxicity in mouse assessed as effect on calcium level in kidney per gram of organ at 0.4 mmol/kg, ip qd for 5 days. Conditions: in vivo, 120 h. It is filed as organism-based.
For another data set, the system named is Mus musculus. In words: Toxicity in mouse assessed as change in bodyweight at 0.4 mmol/kg, ip qd for 5 days. The format is organism-based. Conditions: in vivo, 120 h. The method, boiled down: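 Lead-loaded mice were given normal saline vehicle or test agent at 0.4 mmol/kg. Body weights were recorded and compared with the NS group to assess growth.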

Structures are written as SMILES.

`CC1(C)SC(C(=O)O)C(C(=O)N[C@@H](CCC(=O)O)C(=O)O)S1` (stereo partly specified): the Activity stood at 57.57 µg/g in the data set with Brain [1]; 13.69 µg/g in the data set with Femur; 1.22 µg/g in the data set on Brain [2]; 7.21 µg/g with Kidney [3]; 5.64 µg/g in the data set with Liver [4]; 4.49 µg/g in data set [5]. The Activity in data set [6] came out at 2.65 µg/g; in the data set with Brain [7], 2.5 µg/g; in the data set with Brain [8], 34.99 µg/g; in the data set with Brain [9] it was 0.77 µg/g; in the data set on Brain [10] it was 69.99 µg/g; with Liver [11], 154.4 µg/g. The Activity in the data set with Liver [12] stood at 3.72 µg/g; in the data set with Liver [13], 38.01 µg/g; in the data set with Liver [14], 1.4 µg/g; in the data set on Liver [15] it was 60.4 µg/g; in the data set with Kidney [16], 93.97 µg/g; with Kidney [17], 3.73 µg/g. Besides, the Activity with Kidney [18] worked out at 28.16 µg/g; in the data set with Kidney [19], 1.35 µg/g; in the data set on Kidney [20] it was 77.45 µg/g; in the data set on Mus musculus, 30.5 g.

On to `CC1(C)SC(C(=O)O)C(C(=O)N[C@@H](Cc2c[nH]c3ccccc23)C(=O)O)S1` (stereo partly specified), for which the Activity stood at 56.94 µg/g with Brain [1]; 17.66 µg/g in the data set on Femur; 1.21 µg/g in the data set with Brain [2]; 7.5 µg/g in the data set with Kidney [3]; 5.59 µg/g with Liver [4]; 4.14 µg/g in data set [5]. Moreover, the Activity in data set [6] came out at 2.84 µg/g; with Brain [7], 2.39 µg/g; in the data set on Brain [8], 33.04 µg/g; with Brain [9] it was 0.78 µg/g; with Brain [10], 69.35 µg/g; in the data set on Liver [11], 153.84 µg/g. In addition, the Activity in the data set with Liver [12] amounted to 3.76 µg/g; in the data set with Liver [13], 36.96 µg/g; in the data set on Liver [14] it was 1.4 µg/g; in the data set on Liver [15], 59.69 µg/g; in the data set on Kidney [16], 93.07 µg/g; in the data set with Kidney [17], 3.69 µg/g. In addition, the Activity amounted to 27.99 µg/g in the data set on Kidney [18], 1.4 µg/g with Kidney [19], 76.92 µg/g in the data set on Kidney [20] and 30.8 g in the data set on Mus musculus.

For the compound `CC(C)C[C@H](NC(=O)C1SC(C)(C)SC1C(=O)O)C(=O)O` (stereo partly specified), the Activity worked out at 57.49 µg/g with Brain [1]; 16.33 µg/g in the data set with Femur; 1.44 µg/g with Brain [2]; 7.32 µg/g with Kidney [3]; 3.64 µg/g in the data set with Liver [4]; 3.99 µg/g in data set [5]. Besides, the Activity in [6] turned out to be 3.44 µg/g; in the data set on Brain [7], 2.6 µg/g; in the data set with Brain [8] it was 32.49 µg/g; in the data set on Brain [9], 0.7 µg/g; in the data set on Brain [10], 69.29 µg/g; in the data set on Liver [11] it was 153.8 µg/g. The Activity was determined as 3.59 µg/g in the data set with Liver [12]; 37.88 µg/g in the data set with Liver [13]; 1.41 µg/g in the data set with Liver [14]; 59.8 µg/g with Liver [15]; 93.02 µg/g with Kidney [16]; 3.65 µg/g with Kidney [17]. Also, the Activity in the data set with Kidney [18] is 26.99 µg/g; in the data set on Kidney [19], 1.41 µg/g; with Kidney [20], 76.48 µg/g; in the data set on Mus musculus, 29.7 g.
